Assay results reported in ChEMBL document CHEMBL4680306, “The 3-D conformational shape of N-naphthyl-cyclopenta[d]pyrimidines affects their potency as microtubule targeting agents and their antitumor activity” (Bioorg Med Chem, 2021).

Columns and labels:
MDA-MB-435 [1] = assay: Antiproliferative activity against human MDA-MB-435 cell line assessed as inhibition of cell proliferation measured after 48 hrs by SRB assay; type: functional, cell-based; conditions: MDA-MB-435, 48 h
Procedure, shortened: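 MDA-MB-435 melanoma cells were assessed by sulforhodamine B assay. IC50 is the mean ± SD of at least three independent experiments, each run in triplicate.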

U-251 = assay: Cytotoxicity against human U251 cell line assessed as inhibition of cell growth after 48 hrs by SRB assay; type: functional, cell-based; conditions: U-251, 48 h
[2] = Inhibition of bovine tubulin polymerization assessed as reduction in extent of assembly preincubated for 15 mins followed by addition of reaction mixture measured after 20 mins by turbidimetric assay; set-up: species or system Bos taurus
Procedure, shortened: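 After chilling, GTP was added (0.4 mM final). Turbidity at 350 nm was read after a jump from 0 °C to 30 °C.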

HeLa = assay: Antiproliferative activity against human HeLa cells assessed as decrease in cell growth measured after 48 hrs by SRB method; type: functional, cell-based
[3] = Relative resistance, ratio of IC50 for inhibition of beta3 Tubulin (unknown origin) expressed in human HeLa cell line assessed as inhibition of cell proliferation to IC50 antiproliferative activity against human HeLa cells
[4] = Relative resistance, ratio of IC50 for antiproliferative activity against human SK-OV-3 MDR-1-6/6 cells expressing Pgp to IC50 antiproliferative activity against human SK-OV-3 cells; type: functional
HOP-62 = assay: Cytotoxicity against human HOP-62 cells assessed as inhibition of cell growth measured after 48 hrs by SRB assay; type: functional
HOP-92 = assay: Cytotoxicity against human HOP-92 cells assessed as inhibition of cell growth measured after 48 hrs by SRB assay; type: functional
NCI-H460 = assay: Cytotoxicity against human NCI-H460 cells assessed as inhibition of cell growth measured after 48 hrs by SRB assay; type: functional
NCI-H522 = assay: Cytotoxicity against human NCI-H522 cells assessed as inhibition of cell growth measured after 48 hrs by SRB assay; type: functional
SF-268 = assay: Cytotoxicity against human SF-268 cells assessed as inhibition of cell growth measured after 48 hrs by SRB assay; type: functional
SF-295 = assay: Cytotoxicity against human SF-295 cells assessed as inhibition of cell growth measured after 48 hrs by SRB assay; type: functional
SNB-75 = assay: Cytotoxicity against human SNB-75 cells assessed as inhibition of cell growth measured after 48 hrs by SRB assay; type: functional
786-0 = assay: Cytotoxicity against human 786-0 cells assessed as inhibition of cell growth measured after 48 hrs by SRB assay; type: functional
A498 = assay: Cytotoxicity against human A498 cells assessed as inhibition of cell growth measured after 48 hrs by SRB assay; type: functional
ACHN = assay: Cytotoxicity against human ACHN cells assessed as inhibition of cell growth measured after 48 hrs by SRB assay; type: functional
RXF 393 = assay: Cytotoxicity against human RXF 393 cells assessed as inhibition of cell growth measured after 48 hrs by SRB assay; type: functional
UO-31 = assay: Cytotoxicity against human UO-31 cells assessed as inhibition of cell growth measured after 48 hrs by SRB assay; type: functional
HCT-116 = assay: Cytotoxicity against human HCT-116 cells assessed as inhibition of cell growth measured after 48 hrs by SRB assay; type: functional
KM12 = assay: Cytotoxicity against human KM12 cells assessed as inhibition of cell growth measured after 48 hrs by SRB assay; type: functional
SW-620 = assay: Cytotoxicity against human SW-620 cells assessed as inhibition of cell growth measured after 48 hrs by SRB assay; type: functional
OVCAR-3 = assay: Cytotoxicity against human OVCAR-3 cells assessed as inhibition of cell growth measured after 48 hrs by SRB assay; type: functional
NCI/ADR-RES = assay: Cytotoxicity against human NCI/ADR-RES cells assessed as inhibition of cell growth measured after 48 hrs by SRB assay; type: functional
Malme-3M = assay: Cytotoxicity against human Malme-3M cells assessed as inhibition of cell growth measured after 48 hrs by SRB assay; type: functional
MDA-MB-435 [5] = assay: Cytotoxicity against human MDA-MB-435 cells assessed as inhibition of cell growth measured after 48 hrs by SRB assay; type: functional
SK-MEL-2 = assay: Cytotoxicity against human SK-MEL-2 cells assessed as inhibition of cell growth measured after 48 hrs by SRB assay; type: functional
SK-MEL-28 = assay: Cytotoxicity against human SK-MEL-28 cells assessed as inhibition of cell growth measured after 48 hrs by SRB assay; type: functional
[6] = Cytotoxicity against human SK-MEL-5 cells assessed as inhibition of cell growth measured after 48 hrs by SRB assay; type: functional
UACC-62 = assay: Cytotoxicity against human UACC-62 cells assessed as inhibition of cell growth measured after 48 hrs by SRB assay; type: functional
PC-3 = assay: Cytotoxicity against human PC-3 cells assessed as inhibition of cell growth measured after 48 hrs by SRB assay; type: functional
DU-145 = assay: Cytotoxicity against human DU-145 cells assessed as inhibition of cell growth measured after 48 hrs by SRB assay; type: functional
MCF7 = assay: Cytotoxicity against human MCF7 cells assessed as inhibition of cell growth measured after 48 hrs by SRB assay; type: functional
MDA-MB-231 = assay: Cytotoxicity against human MDA-MB-231 cells assessed as inhibition of cell growth measured after 48 hrs by SRB assay; type: functional
Hs-578T = assay: Cytotoxicity against human Hs-578T cells assessed as inhibition of cell growth measured after 48 hrs by SRB assay; type: functional
BT-549 = assay: Cytotoxicity against human BT-549 cells assessed as inhibition of cell growth measured after 48 hrs by SRB assay; type: functional
T47D = assay: Cytotoxicity against human T47D cells assessed as inhibition of cell growth measured after 48 hrs by SRB assay; type: functional
CCRF-CEM = assay: Cytotoxicity against human CCRF-CEM cells assessed as inhibition of cell growth measured after 48 hrs by SRB assay; type: functional
K562 = assay: Cytotoxicity against human K562 cells assessed as inhibition of cell growth measured after 48 hrs by SRB assay; type: functional
MOLT-4 = assay: Cytotoxicity against human MOLT-4 cells assessed as inhibition of cell growth measured after 48 hrs by SRB assay; type: functional
RPMI-8226 = assay: Cytotoxicity against human RPMI-8226 cells assessed as inhibition of cell growth measured after 48 hrs by SRB assay; type: functional
[7] = Toxicity in NCr athymic nude nu/nu mouse xenografted human U251 cells assessed as body weight change at 50 mg/kg once in a week relative to temozolomide; type: organism-based; conditions: in vivo, 17.5 mg/kg, 168 h, in the assay text read “17.5 mg/kg twice in a week” for “50 mg/kg once in a week”
Procedure, shortened: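 NCr athymic nu/nu nude mice (8 wk; equal numbers of males and females) received 500,000 U251 glioma cells in the lateral flank. Once tumors were visible, mice were dosed with carrier (5% DMSO, 5% Kolliphor-15, 90% normal saline), temozolomide at 50 mg/kg/wk, or test compound at 17.5 mg/kg twice weekly until the end of the study. Body weight was monitored and tumors were caliper-measured twice weekly; n=6–8.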

SMILES: COc1cccc2cc(N(C)c3nc(C)nc4c3CCC4)ccc12
- IC50 (MDA-MB-435 [1]): 2.8 nM
- IC50 (U-251): 17.6 nM
- IC50 [2]: 980 nM
- IC50 (HeLa): 3.4 nM
- Ratio IC50 [3]: 0.8
- Ratio IC50 [4]: 2.1
- GI50 (HOP-62): < 10 nM
- GI50 (HOP-92): 28.5 nM
- GI50 (NCI-H460): < 10 nM
- GI50 (NCI-H522): < 10 nM
- GI50 (SF-268): < 10 nM
- GI50 (SF-295): < 10 nM
- GI50 (SNB-75): 1890 nM
- GI50 (786-0): < 10 nM
- GI50 (A498): < 10 nM
- GI50 (ACHN): < 10 nM
- GI50 (RXF 393): < 10 nM
- GI50 (UO-31): 10.7 nM
- GI50 (HCT-116): < 10 nM
- GI50 (KM12): < 10 nM
- GI50 (SW-620): < 10 nM
- GI50 (OVCAR-3): < 10 nM
- GI50 (NCI/ADR-RES): < 10 nM
- GI50 (Malme-3M): 11500 nM
- GI50 (MDA-MB-435 [5]): < 10 nM
- GI50 (SK-MEL-2): < 10 nM
- GI50 (SK-MEL-28): 5630 nM
- GI50 [6]: < 10 nM
- GI50 (UACC-62): 1490 nM
- GI50 (PC-3): < 10 nM
- GI50 (DU-145): < 10 nM
- GI50 (MCF7): < 10 nM
- GI50 (MDA-MB-231): < 10 nM
- GI50 (Hs-578T): < 10 nM
- GI50 (BT-549): < 10 nM
- GI50 (T47D): < 10 nM
- GI50 (CCRF-CEM): < 10 nM
- GI50 (K562): < 10 nM
- GI50 (MOLT-4): < 10 nM
- GI50 (RPMI-8226): < 10 nM
- Activity [7]: Non-Toxic
